Test results reported in article PMC9273405 (Burns & Trauma, 2022).

Key:
[1] = system: full-thickness injury skin wounds in mice; assay: Full-thickness injury skin wound healing in mice; type: in vivo, mouse
In short: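 Mice were anaesthetised with 1% pentobarbital sodium (0.1 ml/20 g) and given two round 8 × 8 mm dorsal skin wounds. Wounds were treated topically twice daily with 20 μl of vehicle, peptide (0.5, 5 or 50 nM) or EGF (50 nM). Residual wound area was measured from images as a percentage of initial area. New epidermis and granulation tissue thickness were measured from H&E sections on days 4 and 8. Six mice per group.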

[2] = system: scald wounds in mice skin; assay: Scald wound repair in mouse skin; type: in vivo; conditions: 50 nM; for re-epithelialization rate: scald wound

B1: epidermal growth factor (protein, UniProt P01133 23-1207, looked up)
Pro-epidermal growth factor: PQHWSCPEGTLAGNGNSTCVGPAPFLIFSHGNSIFRIDTEGTNYEQLVVDAGVSVIMDFHYNEKRIYWVDLERQLLQRVFLNGSRQERVCNIEKNVSGMAINWINEEVIWSNQQEGIITVTDMKGNNSHILLSALKYPANVAVDPVERFIFWSSEVAGSLYRADLDGVGVKALLETSEKITAVSLDVLDKRLFWIQYNREGSNSLICSCDYDGGSVHISKHPTQHNLFAMSLFGDRIFYSTWKMKTIWIANKHTGKDMVRINLHSSFVPLGELKVVHPLAQPKAEDDTWEPEQKLCKLRKGNCSSTVCGQDLQSHLCMCAEGYALSRDRKYCEDVNECAFWNHGCTLGCKNTPGSYYCTCPVGFVLLPDGKRCHQLVSCPRNVSECSHDCVLTSEGPLCFCPEGSVLERDGKTCSGCSSPDNGGCSQLCVPLSPVSWECDCFPGYDLQLDEKSCAASGPQPFLLFANSQDIRHMHFDGTDYGTLLSQQMGMVYALDHDPVENKIYFAHTALKWIERANMDGSQRERLIEEGVDVPEGLAVDWIGRRFYWTDRGKSLIGRSDLNGKRSKIITKENISQPRGIAVHPMAKRLFWTDTGINPRIESSSLQGLGRLVIASSDLIWPSGITIDFLTDKLYWCDAKQSVIEMANLDGSKRRRLTQNDVGHPFAVAVFEDYVWFSDWAMPSVMRVNKRTGKDRVRLQGSMLKPSSLVVVHPLAKPGADPCLYQNGGCEHICKKRLGTAWCSCREGFMKASDGKTCLALDGHQLLAGGEVDLKNQVTPLDILSKTRVSEDNITESQHMLVAEIMVSDQDDCAPVGCSMYARCISEGEDATCQCLKGFAGDGKLCSDIDECEMGVPVCPPASSKCINTEGGYVCRCSEGYQGDGIHCLDIDECQLGEHSCGENASCTNTEGGYTCMCAGRLSEPGLICPDSTPPPHLREDDHHYSVRNSDSECPLSHDGYCLHDGVCMYIEALDKYACNCVVGYIGERCQYRDLKWWELRHAGHGQQQKVIVVAVCVVVLVMLLLLSLWGAHYYRTQKLLSKNPKNPYEESSRDVRSRRPADTEDGMSSCPQPWFVVIKEHQDLKNGGQPVAGEDGQAADGSMQPTSWRQEPQLCGMGTEQGCWIPVSSDKGSCPQVMERSFHMPSYGTQTLEGGVEKPHSLLSANPLWQQRALDPPHQMELTQ
modifications: Pro-epidermal growth factor
[1]; 50 nM, 20 μl topical twice a day, day 8 post-operation, n = 6 (vehicle 71 ± 3%)
  skin wound healing rate: 87 ± 2%
[1]; day 4, H&E staining, n = 6 (vehicle 119 ± 7)
  thickness of new epidermis: 58 ± 2 μm
[1]; day 4, H&E staining, n = 6 (vehicle 505 ± 46)
  thickness of granulation tissue: 317 ± 82 μm
[1]; day 8, H&E staining, n = 6 (vehicle 86 ± 7)
  thickness of new epidermis: 38 ± 10 μm
[1]; day 8, H&E staining, n = 6 (vehicle 982 ± 8)
  thickness of granulation tissue: 719 ± 54 μm
[2]; 20 μl topical, day 12 after operation, n = 6 (vehicle 40 ± 4%)
  regeneration rate of scald wounds: 78 ± 5%
[2]; day 8, H&E staining, n = 6 (vehicle 15 ± 3%)
  re-epithelialization rate: 38 ± 3%
[2]; day 12, H&E staining, n = 6 (vehicle 42 ± 2%)
  re-epithelialization rate: almost complete re-epithelialization
